Experiment [1] is described as follows: inhibitors of TNFa-induced NFkB p65 translocation, primary screen, imaging, HUVEC, MLSMR starter and 10KST1 sets (AID 438;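 active = inhibition above 20% together with a positive visual image hit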;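 also: compound added about 3h40 before a 20 min TNFalpha stimulation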;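 as to inhibition: signal is the nuclear over cytoplasmic p65 intensity ratio per well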). Particulars: HUVEC TNFa-induced p65 nuclear translocation; cell count: measured here: nuclei count (cytotoxicity indicator), at 2.08 µM; inhibition: at 2 µM, stronger effect = higher value, 0% TNFa-plus-vehicle, 100% no-TNFa wells.
The nature of experiment [2]: reduction of polyQ htt aggregates in cells – imaging, exon1htt(103Q)mCFP cells, high-content imaging, primary screen (AID 483;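 active = visual image review flags a hit and inhibition of aggregation exceeds 20%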;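 also: compound exposure lasted 3 days before fixation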;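 as to nuclei count: percent of the per-plate median nuclei count of sample wells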). Particulars: exon1htt(103Q)mCFP cell line, aggregate imaging, at 2 µM; inhibition of aggregation: stronger effect = higher value; nuclei count: measured here: cell count, toxicity.
Experiment [3] can be described thus: endothelial E-selectin expression blockers – imaging, HUVEC, immunofluorescence, MLSMR starter and 10KST1 sets, primary screen (AID 487;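 active = visually confirmed hit in the image check and inhibition above 20%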;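 as to inhibition: signal is fraction of cell area covered by stained E-selectin grains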;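 as to nuclei count: 100% = median nuclei count of all wells on the same plate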). Particulars: HUVEC TNFalpha-induced E-selectin immunofluorescence imaging, at 2 µM; inhibition: stronger effect = higher value; nuclei count: measured here: cell number, toxicity.
Experiment [4] concerns the target Voltage-gated potassium channel subunit beta-2 (Rattus norvegicus) (UniProt P62483). Description: inhibitors of rat Kvbeta2 reductase activity – biochemical, NADPH fluorescence, primary screen (AID 622;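 active = fluorescence slope higher than the sample average by over 3 SD, cut at about -0.22 in these data, passing the limit was not always enough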;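 also: slope of raw intensity against log time taken from 70 to 1610 s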). Conditions: recombinant KvBeta, 4-cyanobenzaldehyde reduction, at 10 µM, stronger effect = higher value.
Experiment [5] shares this target. Description: enhancers of rat Kvbeta2 NADPH turnover – biochemical, NADPH fluorescence, primary screen (AID 623;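 active = NADPH fluorescence slope more negative than the mean of all samples by about 3 SD, 99.7% confidence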;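 also: fluorescence intensity change per second fitted from 20 to 320 s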). Particulars: Recombinant KvBeta, NADPH fluorescence decrease slope, 10 min; at 10 µM; stronger effect = lower value.
The target of experiment [6] is Muscarinic acetylcholine receptor M4 (Homo sapiens) (UniProt P08173). The experiment in a line: M4-linked GIRK flux change, two-sided – cell-based, HEK293 M4/GIRK, thallium flux, BTC-AM, M4 allosteric agonist project, primary screen (AID 625;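 active = fluorescence slope after compound addition differing from the mean of all tested samples at 99.7% confidence, mostly higher but some lower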;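 also: thallium influx through GIRK channels coupled to M4 in HEK293 cells with BTC-AM dye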). Conditions: at 10 µM, actives lie on both sides. Summed up: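 Assay system: HEK293 cells with M4 receptor and GIRK channels / Controls: carbachol and DMSO controls / Schedule: 1 h dye loading, 2 min kinetic read / Technique: kinetic fluorescence with BTC-AM dye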

The nature of experiment [7]: blockers of RIG-like receptor reporter activation – cell-based, Sendai virus stimulus, luciferase, 10K MLSCN set, TLR/RLR signaling modifier project, primary screen (AID 602276).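 Also: firefly luciferase from ISG56 promoter only with Renilla not read in this screen; 0% = Sendai virus plus DMSO and 100% = medium plus DMSO without virus.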 Conditions: HEK293 RL24 IRF3 luciferase reporter, at 10 µM, stronger effect = higher value. For orientation: In a reporter assay the amount or activity of a reporter protein is the signal.
Experiment [8] is described as follows: TLR3 IRF3 reporter activation blockers – cell-based, poly I:C stimulus, luciferase, 10K MLSCN set, primary screen (AID 602277;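 active = inhibition of the reporter signal at or above 50%; inactive = inhibition below 50%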). Conditions: HEK293-TLR3 RL24 IRF3 luciferase reporter, at 10 µM, stronger effect = higher value.

The source made the active and inactive calls.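 The calls were made as follows, unless noted: active = inhibition at or above 50% at 10 µM; inactive = inhibition below 50%.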

The term inhibition denotes the relative decrease from the control value, in per cent.

Voltage-gated potassium channel subunit beta-2 (Rattus norvegicus), sequence (P62483 whole entry, looked up): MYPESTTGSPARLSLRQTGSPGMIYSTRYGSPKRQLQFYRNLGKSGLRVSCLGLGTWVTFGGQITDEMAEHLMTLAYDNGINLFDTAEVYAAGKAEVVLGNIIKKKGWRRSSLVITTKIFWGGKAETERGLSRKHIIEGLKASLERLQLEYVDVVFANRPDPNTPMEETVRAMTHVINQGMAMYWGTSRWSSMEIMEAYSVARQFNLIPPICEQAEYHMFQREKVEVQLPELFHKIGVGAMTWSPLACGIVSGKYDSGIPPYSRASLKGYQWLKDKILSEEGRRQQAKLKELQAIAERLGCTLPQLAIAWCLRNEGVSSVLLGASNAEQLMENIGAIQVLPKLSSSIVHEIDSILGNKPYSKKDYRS
Muscarinic acetylcholine receptor M4 (Homo sapiens), sequence (P08173 whole entry, looked up): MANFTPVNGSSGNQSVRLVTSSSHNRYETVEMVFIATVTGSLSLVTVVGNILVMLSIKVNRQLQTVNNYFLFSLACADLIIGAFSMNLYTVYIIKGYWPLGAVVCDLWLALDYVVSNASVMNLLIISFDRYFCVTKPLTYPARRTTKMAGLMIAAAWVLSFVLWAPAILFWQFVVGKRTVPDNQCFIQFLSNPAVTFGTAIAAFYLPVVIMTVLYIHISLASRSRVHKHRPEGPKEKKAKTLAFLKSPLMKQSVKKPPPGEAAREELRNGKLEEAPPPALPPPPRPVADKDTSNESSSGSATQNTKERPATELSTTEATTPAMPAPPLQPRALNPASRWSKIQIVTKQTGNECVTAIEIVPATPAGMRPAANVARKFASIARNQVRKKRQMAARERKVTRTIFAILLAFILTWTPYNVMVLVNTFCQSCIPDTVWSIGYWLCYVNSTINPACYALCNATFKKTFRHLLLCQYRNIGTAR

In the case of `Cc1cccc(-n2ncc(C#N)c2N)c1`, the cell count in experiment [1] is 644. Besides, the inhibition in experiment [1] was -3% (inactive); in experiment [3], -44.1% (inactive); in experiment [7] it was 18% (inactive); in experiment [8], 12.7% (inactive). Besides, in experiment [2], the inhibition of aggregation was 11.6% (inactive). In addition, the values for the nuclei count in experiment [2] and in experiment [3] were 97% and 144%, respectively. The fluorescence slope in experiment [4] is -0.482 (inactive); in experiment [6], 0.00451 (inactive). In addition, the NADPH fluorescence slope in experiment [5] is -2.8e-06 (inactive).

Take `CCC(c1nnnn1CCOC)N(Cc1ccc(C)cc1)Cc1cc2cc(OC)ccc2[nH]c1=O` (centres undefined): in experiment [1], the cell count was found to be 519. In addition, the inhibition in experiment [1] is 1.9% (inactive); in experiment [3] it was -127% (inactive); in experiment [7], 19% (inactive); in experiment [8] it was 27.8% (inactive). In experiment [2], the inhibition of aggregation is 11.8% (inactive). Also, the nuclei count came out at 99.2% in experiment [2] and 134% in experiment [3]. Also, the fluorescence slope in experiment [4] was -0.565 (inactive); in experiment [6], 0.00576 (inactive). Besides, the NADPH fluorescence slope in experiment [5] was -5.3e-05 (inactive).

As for `COC(=O)C1=C(C)Nc2nnnn2C1c1ccc(Cl)cc1Cl` (centres undefined), the cell count in experiment [1] is 433. Also, the inhibition was 7.3% (inactive) in experiment [1], 1.2% (inactive) in experiment [3], 13.6% (inactive) in experiment [7] and 19.3% (inactive) in experiment [8]. Also, the inhibition of aggregation in experiment [2] is -5.9% (inactive). Moreover, the nuclei count in experiment [2] and in experiment [3] was 105% in each case. The figures for the fluorescence slope in experiment [4] and in experiment [6] were -0.482 (inactive) and 0.0056 (inactive), respectively. In addition, the NADPH fluorescence slope in experiment [5] is -4.5e-05 (inactive).

On to `Clc1ccc(SCCn2ccnc2)cc1`, for which the cell count in experiment [1] was found to be 481. The inhibition in experiment [1] was 10.1% (inactive); in experiment [3], -245% (inactive); in experiment [7], 2.29% (inactive); in experiment [8], 5.02% (inactive). Further, in experiment [2], the inhibition of aggregation was -7.9% (inactive). Further, the nuclei count in experiment [2] was 104%; in experiment [3] it was 137%. In addition, the fluorescence slope in experiment [4] was -0.325 (inactive); in experiment [6], 0.00636 (inactive). In addition, the NADPH fluorescence slope in experiment [5] is -2.6e-05 (inactive).

Turning to `COc1cc(C(N)=O)ccc1OCc1ccccc1`, in experiment [1], the cell count was found to be 364. Besides, the inhibition in experiment [1] is 14% (inactive); in experiment [3], -51.6% (inactive); in experiment [7], -12.9% (inactive); in experiment [8], -32.5% (inactive). Further, the inhibition of aggregation in experiment [2] was -5.1% (inactive). For the same compound, the nuclei count in experiment [2] was determined as 107%; in experiment [3], 110%. In addition, the figures for the fluorescence slope in experiment [4] and in experiment [6] were -0.472 (inactive) and 0.00562 (inactive), respectively. Further, in experiment [5], the NADPH fluorescence slope is -7.2e-06 (inactive).

Take `COCC(=O)N(Cc1nc2ccccc2c(=O)[nH]1)Cc1cccs1`: the cell count in experiment [1] was 608. Moreover, the inhibition is -5.4% (inactive) in experiment [1], -64.2% (inactive) in experiment [3], 20.3% (inactive) in experiment [7] and 22.3% (inactive) in experiment [8]. In experiment [2], the inhibition of aggregation was -6.1% (inactive). For the same compound, the nuclei count in experiment [2] came to 105%; in experiment [3], 114%. For the same compound, the results for the fluorescence slope in experiment [4] and in experiment [6] were -0.557 (inactive) and 0.00566 (inactive), respectively. Besides, the NADPH fluorescence slope in experiment [5] is -3e-05 (inactive).

`Cc1nc(=S)n(-c2ccccc2)[nH]1`: the cell count in experiment [1] turned out to be 638. Also, the inhibition in experiment [1] was -5% (inactive); in experiment [3], -31.2% (inactive); in experiment [7] it was 11.3% (inactive); in experiment [8], 10.6% (inactive). Besides, the inhibition of aggregation in experiment [2] was 16.1% (inactive). Besides, the nuclei count in experiment [2] came out at 113%; in experiment [3] it was 120%. Further, the fluorescence slope is -0.538 (inactive) in experiment [4] and 0.00665 (inactive) in experiment [6]. In experiment [5], the NADPH fluorescence slope is -1.9e-05 (inactive).

As for `O=C(NCc1ccc(Cl)cc1)c1ccc(COCC(F)(F)F)o1`, the cell count in experiment [1] is 702. The inhibition was -3.9% (inactive) in experiment [1], -28.9% (inactive) in experiment [3], -1.43% (inactive) in experiment [7] and -15.5% (inactive) in experiment [8]. For the same compound, the inhibition of aggregation in experiment [2] was -3.7% (inactive). Besides, the nuclei count was 91.3% in experiment [2] and 101% in experiment [3]. The fluorescence slope is -0.421 (inactive) in experiment [4] and 0.00521 (inactive) in experiment [6]. Further, the NADPH fluorescence slope in experiment [5] was -0.00041 (inactive).

As to `O=c1c2ccccc2c(C=Nc2ccc(Cl)cn2)c(O)n1-c1cc(Cl)ccc1N1CCOCC1`, in experiment [1], the cell count worked out at 164. The inhibition was 14.4% (inactive) in experiment [1], -0.8% (inactive) in experiment [3], 7.35% (inactive) in experiment [7] and -5.13% (inactive) in experiment [8]. For the same compound, the inhibition of aggregation in experiment [2] was -6.2% (inactive). Besides, the nuclei count was 83.8% in experiment [2] and 90.3% in experiment [3]. Besides, the fluorescence slope is -0.551 (inactive) in experiment [4] and 0.00995 (inactive) in experiment [6]. For the same compound, the NADPH fluorescence slope in experiment [5] is -6e-05 (inactive).

For `COc1ccc(-c2noc(-c3cc(Cl)ccc3Cl)n2)cc1OC`, the cell count in experiment [1] worked out at 686. The inhibition in experiment [1] was -10.5% (inactive); in experiment [3], 14.6% (inactive); in experiment [7] it was 0.153% (inactive); in experiment [8] it was -15.5% (inactive). The inhibition of aggregation in experiment [2] is -10.9% (inactive). Also, the nuclei count in experiment [2] came to 104%; in experiment [3], 86.8%. Moreover, the fluorescence slope in experiment [4] was -0.526 (inactive); in experiment [6], 0.00828 (inactive). Also, in experiment [5], the NADPH fluorescence slope was -2.2e-05 (inactive).

In the case of `CCCn1c(SCC(=O)Nc2cc(C)on2)nc2c1c(=O)n(C)c(=O)n2C`, in experiment [1], the cell count came to 400. Further, the inhibition was 6.8% (inactive) in experiment [1], -36.6% (inactive) in experiment [3], -5.89% (inactive) in experiment [7] and 0.557% (inactive) in experiment [8]. For the same compound, in experiment [2], the inhibition of aggregation is 3.2% (inactive). Also, the nuclei count is 95.2% in experiment [2] and 152% in experiment [3]. Also, the fluorescence slope in experiment [4] was -0.551 (inactive); in experiment [6], 0.00431 (inactive). Also, the NADPH fluorescence slope in experiment [5] was -2.8e-05 (inactive).

As for `O=C(C1CCN(S(=O)(=O)c2ccc(-n3cnnn3)cc2)CC1)N1CCN(c2ccccc2)CC1`, the cell count in experiment [1] is 464. The inhibition was 4.2% (inactive) in experiment [1], -101% (inactive) in experiment [3], 18.7% (inactive) in experiment [7] and 18.2% (inactive) in experiment [8]. Moreover, in experiment [2], the inhibition of aggregation was 3.7% (inactive). Moreover, the nuclei count in experiment [2] stood at 76.8%; in experiment [3], 120%. Also, the fluorescence slope in experiment [4] was -0.569 (inactive); in experiment [6], 0.00595 (inactive). Moreover, the NADPH fluorescence slope in experiment [5] is -4.3e-05 (inactive).

With `CCCCOC(=O)Cn1c(=N)n(CCN2CCOCC2)c2ccccc21`, the cell count in experiment [1] stood at 488. Besides, the inhibition is 4% (inactive) in experiment [1], -46.3% (inactive) in experiment [3], 8.18% (inactive) in experiment [7] and 17.7% (inactive) in experiment [8]. In addition, the inhibition of aggregation in experiment [2] was 7.9% (inactive). Further, the nuclei count in experiment [2] came to 91.9%; in experiment [3], 84.8%. Further, the fluorescence slope in experiment [4] was -0.354 (inactive); in experiment [6], 0.00576 (inactive). In experiment [5], the NADPH fluorescence slope was -6.5e-05 (inactive).

Regarding `CN(CCCC(=O)Nc1ccncc1)S(=O)(=O)c1ccc(Cl)cc1`, the cell count in experiment [1] stood at 573. In addition, the inhibition in experiment [1] was -5.7% (inactive); in experiment [3] it was -18.9% (inactive); in experiment [7], -14.2% (inactive); in experiment [8], -29.3% (inactive). Also, the inhibition of aggregation in experiment [2] was -13.4% (inactive). The nuclei count stood at 106% in experiment [2] and 127% in experiment [3]. The values for the fluorescence slope in experiment [4] and in experiment [6] were -0.584 (inactive) and 0.00791 (inactive), respectively. In experiment [5], the NADPH fluorescence slope is 2.2e-07 (inactive).
